TDP2 inh: TDP2 (human) inhibition, absorbance primary screen | O95551 | recombinant TDP2, T5PNP hydrolysis, p-nitrophenol absorbance 415 nm | inhibition, % at 12.8 µM | actives 0.34% (n = 370,000) | AID 720702;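 active = inhibition above the mean of all tested compounds plus 3 SD, set per campaign, cut at about 25% in these data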
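Assay system: recombinant human TDP2 / Reagent: T5PNP substrate at 5 mM, a TopII-DNA adduct mimic / Measured by: epi absorbance from released p-nitrophenol / Evaluation: % inhibition relative to enzyme-containing and enzyme-free wells / Control set: enzyme-free and DMSO wells / Replicates: each compound tested once, singlicate / Schedule: enzyme reaction with compound for 2 h at 37 °C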
NSD2 inh: NSD2 (human) methyltransferase inhibition | inhibition, % at 12.5 µM | NSD2 peptide methylation, AlphaScreen, 120 min | actives 0.54% (n = 310,000); in the data active = inhibition above about 50%
CASP6 VEID inh: blocks human caspase-6 cleavage activity; inhibition, % at 12.5 µM; P55212; actives 0.53% (n = 350,000); purified caspase-6, Z-VEID-R110 cleavage fluorescence;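 active = mean inhibition across replicates at least about 35%, with every replicate also reaching that limit, limit read from the data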
UHRF1 binding: UHRF1 methyl-DNA binding inhibition | inhibition, % at 4.4 µM | Q96T88 | UHRF1 binding to methylated oligo, TR-FRET | actives 0.75% (n = 370,000); in the data active = inhibition above about 21%;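 note: UHRF1 SRA domain binding a hemimethylated CpG hairpin DNA probe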
Target sequence (Q96T88 whole entry, looked up, the tested form may be a part): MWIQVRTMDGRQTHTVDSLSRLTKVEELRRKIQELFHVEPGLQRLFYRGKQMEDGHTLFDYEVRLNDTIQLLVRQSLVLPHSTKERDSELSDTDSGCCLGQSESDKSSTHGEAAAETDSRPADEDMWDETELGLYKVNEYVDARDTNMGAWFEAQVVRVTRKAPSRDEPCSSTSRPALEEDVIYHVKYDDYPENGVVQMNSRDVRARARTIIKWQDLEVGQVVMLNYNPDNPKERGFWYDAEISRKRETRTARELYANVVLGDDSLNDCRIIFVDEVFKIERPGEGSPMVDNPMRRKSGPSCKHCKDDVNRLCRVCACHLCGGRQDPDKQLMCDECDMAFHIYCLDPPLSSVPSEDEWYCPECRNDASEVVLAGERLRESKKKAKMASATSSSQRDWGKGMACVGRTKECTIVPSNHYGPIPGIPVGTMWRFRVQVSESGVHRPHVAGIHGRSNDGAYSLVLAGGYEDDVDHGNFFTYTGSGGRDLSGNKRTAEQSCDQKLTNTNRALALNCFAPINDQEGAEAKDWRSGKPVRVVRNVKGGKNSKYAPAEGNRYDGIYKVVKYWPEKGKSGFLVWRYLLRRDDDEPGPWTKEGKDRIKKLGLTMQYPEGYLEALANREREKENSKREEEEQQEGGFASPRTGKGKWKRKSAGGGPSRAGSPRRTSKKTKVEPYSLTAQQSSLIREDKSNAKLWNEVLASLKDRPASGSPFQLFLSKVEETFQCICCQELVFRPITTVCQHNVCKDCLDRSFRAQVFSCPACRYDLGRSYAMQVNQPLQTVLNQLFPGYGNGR
MBD2 inh: inhibitors of human MBD2 binding to methylated oligonucleotide; TR-FRET; inhibition, % at 4.4 µM; actives 0.31% (n = 370,000); AID 686964; in the data active = inhibition above about 13%
LEDGF integ inh: blocks HIV-1 LEDGF/p75-dependent DNA integration; TR-FRET IN-LEDGF/p75 DNA integration, Eu/Cy5; inhibition, % at 3.7 µM; actives 0.64% (n = 370,000); AID 743269;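 active = inhibition above the screen-wide mean plus 3 SD, cut at about 13% in these data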;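 note: signal is the Cy5 over europium emission ratio at 671 and 618 nm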
Large screens that a line does not name were inactive. Shown are actives, neighbours in structure and some others; about 1.8% of the full set was active somewhere.

CC(C)C[C@@H](CN)NC(=O)c1nc[nH]c1C(=O)N[C@@H](Cc1ccccc1)C(=O)CNC[C@H](C)NC(=O)c1nc[nH]c1C(=O)N[C@@H](CC(=O)O)C(=O)O	none (no result: NSD2 inh)
CC(C)NC(=S)Nc1ccc2cn[nH]c2c1	UHRF1 binding 23 (no result: CASP6 VEID inh)
Cc1ccc(S(=O)(=O)N(CC(=O)O)Cc2ccco2)cc1	CASP6 VEID inh 62.5
Cc1ccc2nc(-c3cccc(Br)c3)c(CC3CCCCC3)n2c1	UHRF1 binding 21.2 (no result: NSD2 inh)
C[C@H]1CCCCO[C@H](CN(C)CC2CC2)[C@@H](C)CN([C@@H](C)CO)C(=O)c2cc(NC(=O)c3ccncc3)ccc2O1	none (no result: TDP2 inh, NSD2 inh, UHRF1 binding, MBD2 inh, LEDGF integ inh)
CC(=O)Nc1ccc(N/C=C/C(=O)c2ccco2)cc1	none (no result: CASP6 VEID inh)
C[C@@H]1CN([C@@H](C)CO)C(=O)c2cc(NC(=O)C3CCCCC3)ccc2O[C@@H](C)CCCCO[C@H]1CN(C)S(=O)(=O)c1cccs1	none (no result: TDP2 inh, NSD2 inh, UHRF1 binding, MBD2 inh, LEDGF integ inh)
CCOCc1nnc(NC(C)=O)s1	none (no result: NSD2 inh, CASP6 VEID inh)
O=C(CCN1CCCCC1)NCC[C@H]1CC[C@H](NC(=O)Nc2ccc(Cl)cc2)[C@@H](CO)O1	none (no result: TDP2 inh, NSD2 inh, UHRF1 binding, MBD2 inh, LEDGF integ inh)
CCC(=O)N1CC2(CN(C(=O)Nc3ccc(F)cc3)C2)c2c([nH]c3cc(OC)ccc23)[C@@H]1CO	none (no result: TDP2 inh, NSD2 inh, UHRF1 binding, MBD2 inh, LEDGF integ inh)
CCOC(=O)C1=C(C)N=c2sc(=Cc3cc(Cl)c(OCC(=O)O)c(Cl)c3)c(=O)n2C1c1cccc(OC)c1 (stereo not drawn)	CASP6 VEID inh 38 (no result: NSD2 inh)
O=C(Nc1ccnn1C1CCN(C(=O)c2c(F)cccc2F)CC1)C1CC1	none
CC(C(=O)NC1C=CS(=O)(=O)C1)N1C(=O)/C(=C\c2ccccc2)SC1=S (stereo not drawn)	none (no result: CASP6 VEID inh)
C[C@@H]1CCCCO[C@@H](CN(C)C(=O)Nc2ccc3c(c2)OCO3)[C@@H](C)CN([C@@H](C)CO)C(=O)c2cc(NC(=O)CCC(F)(F)F)ccc2O1	none (no result: TDP2 inh, NSD2 inh, UHRF1 binding, MBD2 inh, LEDGF integ inh)
Cc1cccc(C)c1-n1nnnc1C1(C)CCC(=O)N1c1ccc(N2CCOCC2)cc1 (stereo not drawn)	UHRF1 binding 23 (no result: NSD2 inh)
N#Cc1c(F)cccc1N1CCOCC1	UHRF1 binding 52.9 (no result: CASP6 VEID inh)
CC(=O)Nc1ccc(S(=O)(=O)N2CCSC2c2ccco2)cc1 (stereo not drawn)	UHRF1 binding 27
O=C(Nc1cccc(S(=O)(=O)N2CCOCC2)c1)c1ccc2ccccc2n1	UHRF1 binding 22
CCOC(=O)COc1c(C=O)cc(Br)cc1OC	UHRF1 binding 28 (no result: CASP6 VEID inh)
Cc1cccc(C(=O)NNC(=O)c2ccc(Br)cc2)c1	UHRF1 binding 21.0
CCOCc1nnc(NC(=O)CS(=O)(=O)c2ccc(C)cc2)s1	UHRF1 binding 26 (no result: CASP6 VEID inh)
C[C@@H]1CCCCO[C@@H](CN(C)C(=O)CCC(F)(F)F)[C@@H](C)CN([C@H](C)CO)C(=O)c2cc(NS(=O)(=O)c3cn(C)cn3)ccc2O1	none (no result: TDP2 inh, NSD2 inh, UHRF1 binding, MBD2 inh, LEDGF integ inh)
O=C(NCc1ccccc1)c1cccc(OCC(=O)N2CCN(C(=O)c3ccco3)CC2)c1	UHRF1 binding 21.4 (no result: CASP6 VEID inh)
COc1ccc2c3c([nH]c2c1)[C@H](CO)N(C)CC31CCN(C(=O)c2ccccc2F)CC1	none (no result: TDP2 inh, NSD2 inh, UHRF1 binding, MBD2 inh, LEDGF integ inh)
CC(C)NC(=O)N(C)C[C@@H]1Oc2ccc(NC(=O)Nc3ccc4c(c3)OCO4)cc2C(=O)N([C@H](C)CO)C[C@H]1C	none (no result: TDP2 inh, NSD2 inh, UHRF1 binding, MBD2 inh, LEDGF integ inh)
CC(=O)/C(N=Nc1c(C)n(C)n(-c2ccccc2)c1=O)=C(\C)O	none
COC(=O)c1ccccc1NC(=O)C(=O)NCc1ccncc1	UHRF1 binding 42
C[C@@H]1CN([C@@H](C)CO)C(=O)Cc2cc(NC(=O)NC3CCCCC3)ccc2O[C@H]1CN(C)Cc1ccc(C(=O)O)cc1	none (no result: TDP2 inh, NSD2 inh, UHRF1 binding, MBD2 inh, LEDGF integ inh)
C[C@@H]1CN([C@@H](C)CO)C(=O)c2cccc(NC(=O)NC3CCCCC3)c2O[C@@H]1CN(C)C	none (no result: TDP2 inh, NSD2 inh, UHRF1 binding, MBD2 inh, LEDGF integ inh)
COC(=O)CCCC1=CC2=C(c3ccccc3)C(=O)C(C)(OC(=O)C3CCCC3)C(=O)C2=CN1CC1CC1 (stereo not drawn)	none (no result: NSD2 inh)
CCC(=O)N(C)C[C@@H]1Oc2cc(-c3cncnc3)ccc2S(=O)(=O)N([C@H](C)CO)C[C@@H]1C	none (no result: TDP2 inh, NSD2 inh, UHRF1 binding, MBD2 inh, LEDGF integ inh)
C=C1[C@H](C)CN[C@H]1CCO	CASP6 VEID inh 43 (no result: NSD2 inh)
O=C1NC2=C(C(=O)CCC2)C(c2ccc([N+](=O)[O-])cc2)N1 (stereo not drawn)	none (no result: CASP6 VEID inh)
Cc1ccc(-c2ccc(CN3C(C)C(=O)N(Cc4cn(Cc5ccco5)nn4)CCS3(=O)=O)cc2)cc1 (stereo not drawn)	none (no result: NSD2 inh)
Cc1ccccc1-n1c(O)cc(=O)[nH]c1=S	UHRF1 binding 21
O=C1NN(c2ccccc2)C(=O)/C1=C\c1coc2ccc(O)cc2c1=O	CASP6 VEID inh 39
Cc1ccc2oc(-c3ccccc3C(=O)O)cc(=O)c2c1	none (no result: CASP6 VEID inh)
CCN1CCN(Cc2ccc(OC)c(OCc3ccccc3)c2)CC1	none (no result: CASP6 VEID inh)
O=C1C=C(C2CCCCC2)C(=O)c2ccccc21	CASP6 VEID inh 50.4
O=C1c2cc([N+](=O)[O-])cc3cc([N+](=O)[O-])cc(c23)C(=O)N1c1ccccn1	CASP6 VEID inh 48
Cc1ccc(CN2CCC[C@]3(N[C@H](c4ccc(C)cc4)[C@@H]4C(=O)N(Cc5ccccc5)C(=O)[C@@H]43)C2=O)cc1	UHRF1 binding 22 (no result: NSD2 inh)
CCCS(=O)(=O)N1CCN(Cc2ccco2)CC1	UHRF1 binding 24.9 (no result: CASP6 VEID inh)
CSC1=NSC2=NC(=O)/C(=C/c3coc4ccc(O)cc4c3=O)C(=N)N12	CASP6 VEID inh 40 (no result: NSD2 inh)
COc1ccc(N2CC(C(=O)N/N=C/c3ccc(C)cc3)CC2=O)cc1 (stereo not drawn)	UHRF1 binding 24
